Bioassay records (PubChem)
TbHK1 inh = Trypanosoma brucei hexokinase 1 inhibitors, primary screen, biochemical, G6PDH-coupled NADH absorbance, MLSCN library | hexokinase 1 [Trypanosoma brucei] | recombinant TbHK1, G6PDH-coupled NADH A340 | inhibition, % at 10 µM | actives 0.11% (n = 220,000);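 active = inhibition of 50% or more in the single-dose primary screen; inactive = inhibition below 50%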
G6PDH counter = L. mesenteroides G6PDH inhibitors, counter-screen for G6PDH-coupled screening assays, biochemical, Leuconostoc mesenteroides enzyme | AID 1020, 2008 | glucose-6-phosphate dehydrogenase [Leuconostoc mesenteroides] | actives 0.12% (n = 200,000) | inhibition, % at 5 µM | Purified L. mesenteroides G6PDH, diaphorase/resazurin coupled fluorescence, 45 min; in the data active = inhibition above about 50%
PMI act satM6P = human PMI activators, high substrate, primary screen, biochemical, fluorescence intensity, near-saturating mannose 6-phosphate. actives 0.34% (n = 190,000). coupled PMI enzyme assay, resazurin fluorescence, 20 min; active compounds read high; 1 = untreated enzyme, 0 = substrate-free blank. activation factor at 20 µM;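 active = activation factor of 2 or more at 20 µM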
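Material: human phosphomannose isomerase with PGI, G6PDH, diaphorase coupling enzymes. Quantity: 15 ng/mL PMI. Medium: HEPES pH 7.4 buffer with MgCl2 and Tween-20. Reagent: Near-saturating mannose-6-phosphate, 1.0 mM. Compound: 20 µM single dose. Times: enzyme reaction with compound 20 min at room temperature. Detection: resorufin fluorescence at Ex 544/Em 590 nm.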
p97 ATPase inh = inhibitors of human p97 ATPase, primary screen, biochemical | Transitional endoplasmic reticulum ATPase (Homo sapiens), P55072 | recombinant p97 ATPase, Kinase-Glo ATP luminescence, 3 h | inhibition, % at 8 µM | actives 0.42% (n = 220,000); in the data active = inhibition above about 15%
Target sequence (P55072 whole entry, looked up): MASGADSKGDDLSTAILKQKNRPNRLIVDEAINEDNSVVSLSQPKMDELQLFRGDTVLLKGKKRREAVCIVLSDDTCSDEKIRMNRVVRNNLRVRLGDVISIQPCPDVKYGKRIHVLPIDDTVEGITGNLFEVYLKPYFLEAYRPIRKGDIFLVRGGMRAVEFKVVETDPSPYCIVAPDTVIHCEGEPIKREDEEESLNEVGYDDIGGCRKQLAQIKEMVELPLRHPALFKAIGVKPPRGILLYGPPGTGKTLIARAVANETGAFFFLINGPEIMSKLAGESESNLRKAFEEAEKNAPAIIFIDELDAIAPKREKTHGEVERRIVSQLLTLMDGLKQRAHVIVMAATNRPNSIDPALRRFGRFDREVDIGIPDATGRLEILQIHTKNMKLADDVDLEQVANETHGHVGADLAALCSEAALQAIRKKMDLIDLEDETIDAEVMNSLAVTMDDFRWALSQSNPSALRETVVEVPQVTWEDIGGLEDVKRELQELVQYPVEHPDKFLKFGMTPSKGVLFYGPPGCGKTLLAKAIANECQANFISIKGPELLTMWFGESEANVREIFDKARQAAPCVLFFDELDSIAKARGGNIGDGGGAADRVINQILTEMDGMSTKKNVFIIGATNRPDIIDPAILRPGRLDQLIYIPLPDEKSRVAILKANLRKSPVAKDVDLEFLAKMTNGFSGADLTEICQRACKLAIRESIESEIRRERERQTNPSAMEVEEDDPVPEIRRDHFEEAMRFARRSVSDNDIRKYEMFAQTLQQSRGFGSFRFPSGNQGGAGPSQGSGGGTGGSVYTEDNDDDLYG
PMI act = activators of human PMI, primary screen, biochemical, fluorescence intensity, near-Km mannose 6-phosphate | Mannose-6-phosphate isomerase (Homo sapiens), P34949 | purified human PMI, coupled resazurin fluorescence, 20 min; active compounds read high; 1 = vehicle control, 0 substrate-free wells | activation factor at 20 µM | actives 0.005% (n = 190,000) | AID 1214, 2008;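 active = activation factor of 2 or more at 20 µM, relative to plate controls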
Redox H2O2 prof = compounds producing H2O2 with reducing agent – biochemical, NIH compound library profiling, artefact control for MLSCN library redox annotation, primary screen; DTT-dependent redox cycling H2O2, phenol red/HRP absorbance; 100% = 100 µM peroxide control, 0% = buffer; activation, % at 10 µM; actives 0.03% (n = 200,000);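 active = activation of at least 50% relative to the plate's high and low controls in the primary single-dose screen; inactive = activation below 50%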;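 note: compound incubated with DTT at 0.8 mM final as the reducing agent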
p97 confirm = p97 ATPase inhibitors, retest, confirmation, biochemical; actives 44% (n = 760); shares compounds with p97 ATPase inh; recombinant p97 ATPase, Kinase-Glo ATP luminescence; inhibition, % at 8 µM;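 active = percent inhibition of p97 ATPase above a set limit, the primary screen's mean plus 3 SD, cut at about 15% in these data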
Each line names hits and unclear results; the compound was inactive in the other large screens (follow-up assays come after a bar, where shown). Shown are actives, neighbours in structure and some others; about 0.91% of the full set was active somewhere.

CCCc1nc2oc3ccccc3c(=O)c2c(=O)n1CCCOC	none (no result: G6PDH counter, PMI act satM6P, PMI act, Redox H2O2 prof)
CCOc1ccc(Br)cc1S(=O)(=O)N1CCC(C(N)=O)CC1	p97 ATPase inh 15 | p97 confirm inactive
Cc1ccc(S(=O)(=O)N(CC(=O)NC2CCCC2)c2cccc(C)c2)cc1	none
NC(=O)CNC(=O)c1ccc(Cl)cc1	none (no result: G6PDH counter, PMI act satM6P, PMI act, Redox H2O2 prof)
CCOC(=O)c1c(N2C(=O)C=CC2=O)sc(C)c1C	p97 ATPase inh 15 | p97 confirm inactive
CC(=O)c1cc(NC(=O)c2ccc(C)cc2)c(=O)oc1C	none
OCC1(Cc2cccc(Cl)c2)CCCN(Cc2cnn(-c3ccccc3)c2)C1 (stereo not given)	none
COC(=O)CC1Sc2ccccc2NC1=O (stereo not given)	p97 ATPase inh 16 | p97 confirm inactive
COc1ccc2[nH]cc(C(=O)CCl)c2c1	p97 ATPase inh 42 (no result: G6PDH counter, PMI act satM6P, PMI act, Redox H2O2 prof) | p97 confirm 46
O=C1Nc2ccccc2/C1=N\N=C\c1ccc(O)c(O)c1	p97 ATPase inh 19 (no result: G6PDH counter, PMI act satM6P, PMI act, Redox H2O2 prof) | p97 confirm 16
CCOC(=O)c1cc(NC(=O)Nc2ccccn2)c(C)nc1C	none
Cc1ccsc1/C=N\NC(=O)Cn1nnc2ccccc21	none
CCCCn1c(NC(=O)c2ccco2)c(S(=O)(=O)c2ccc(C)cc2)c2nc3ccccc3nc21	p97 ATPase inh 27 | p97 confirm inactive
CCOC(=O)c1[nH]c(C(=O)O)c(OC(=O)CC)c1C	none (no result: G6PDH counter, PMI act satM6P, PMI act, Redox H2O2 prof)
Cc1cc(C)n(-c2nc3c(c(=O)[nH]c(=O)n3C)n2Cc2cccc(Br)c2)n1	none
CC(=O)NCCC(=O)Nc1ccc(C(N)=O)cc1	p97 ATPase inh 23 | p97 confirm inactive
O=S(=O)(NCc1ccccc1F)NCc1ccccc1F	none
Cc1cc(NS(=O)(=O)c2ccc(NC(=O)c3ccc(Br)o3)cc2)nc(C)n1	none
O=C1NCCCCC1NC1CC(=O)N(c2ccccc2)C1=O (stereo not given)	p97 ATPase inh 17 | p97 confirm inactive
Cc1ccc(C)c(S(=O)(=O)C(C#N)c2nc3ccccc3nc2N2CCCC2)c1 (stereo not given)	p97 ATPase inh 19 | p97 confirm inactive
CCCCCn1c(NC(=O)c2ccco2)c(S(=O)(=O)c2ccc(C)cc2)c2nc3ccccc3nc21	p97 ATPase inh 26 | p97 confirm inactive
Oc1ccc(-c2nc3ccccc3s2)c(O)c1	p97 ATPase inh 17 (no result: G6PDH counter, PMI act satM6P, PMI act, Redox H2O2 prof) | p97 confirm inactive
COc1ccc(S(=O)(=O)C(C#N)c2nc3ccccc3nc2N2CCCCC2)cc1 (stereo not given)	none
Cc1ccc2[nH]c(=S)cc(C)c2c1	none
C=CCN(c1ccccc1Cl)S(=O)(=O)c1cccc(C(=O)OCC(=O)N(C)C2CCS(=O)(=O)C2)c1 (stereo not given)	none
N#CC(c1nc2ccccc2nc1N1CCCC1)S(=O)(=O)c1ccccc1 (stereo not given)	p97 ATPase inh 17 | p97 confirm inactive
N#CC1=C(N)NC(=S)C(C(N)=O)C1c1ccccc1F (stereo not given)	p97 ATPase inh 16 (no result: G6PDH counter, PMI act satM6P, PMI act, Redox H2O2 prof) | p97 confirm inactive
